Results on one compound are retold here after ChEMBL document CHEMBL4350999, “Enhanced tumor retention of NTSR1-targeted agents by employing a hydrophilic cysteine cathepsin inhibitor” (Eur J Med Chem, 2019).

For experiment [1], the target named is T1, Cathepsin B (Homo sapiens, UniProt P07858). The experiment is described as follows: Inhibition of human liver cathepsin B assessed as inhibition constant using Z-Arg-Arg-AMC as substrate measured every 5 mins for 1 hr by fluorescence assay.
The target of experiment [2] is T1, Cathepsin B. The experiment is described as follows: Inhibition of human liver cathepsin B assessed as second order rate constant using Z-Arg-Arg-AMC as substrate measured every 5 mins for 1 hr by fluorescence assay. Summed up:
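Human liver cathepsin B, 2 nM final, in 0.1 M phosphate pH 5.8 (1 mM EDTA, 2.7 mM DTT, 0.03% Brij35). Enzyme mixed with conjugate (1–500 nM final), then Z-Arg-Arg-AMC added (800 μM final); 37 °C. […] Biological triplicate.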

The target in experiment [3] is T1, Cathepsin B. The experiment is described as follows: Inhibition of human liver cathepsin B assessed as pseudo Michaelis-Menten constant at 10 nM using varying levels of Z-Arg-Arg-AMC as substrate measured every 5 mins for 1 hr by fluorescence assay.

The structures appear in SMILES notation. The source made the active and inactive calls. The calls are words filed in the database; no cut-off is given here.

As for `CC(C)C[C@H](NC(=O)CCC(=O)O)C(=O)N[C@@H](CCCNC(=N)N)C(=O)NCCN=[N+]=[N-]`, the inhibition entry in experiment [1] and in experiment [2] was “inactive” in each case. In experiment [3], the K was determined as 185 µM.
